Experiments:
[1] = Cytotoxicity against African Green monkey Vero E6 cells assessed as reduction in cell viability by CellTiter-Glo assay; format: toxicity, cell-based, Vero C1008; conditions: chlorocebus sabaeus
Method in brief: (§1)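 Vero E6 or A549 cells were seeded at 1×10^4/well and left overnight. Compounds were added at final 50 and 200 μM in 0.5% DMSO for 24 h. Read-out was CellTiter-Glo luminescence, with viability calculated relative to 0.5% DMSO-treated cells. Quadruplicate wells were run in one experiment, and CC50 was interpolated where possible.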

[2] = Cytotoxicity against human A549 cells assessed as reduction in cell viability by CellTiter-Glo assay; format: toxicity, cell-based; method in brief: as §1
[3] = Cytotoxicity against African Green monkey Vero E6 cells assessed as reduction in cell viability by CCK-8 assay; format: toxicity, cell-based, Vero C1008; conditions: chlorocebus sabaeus
Method in brief: as §1, with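 “CCK-8 absorbance” for “Read-out”, “read at 450 nm, and” for “CellTiter-Glo luminescence, with”, “viability was” for “viability”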

[4] = Cytotoxicity against human A549 cells assessed as reduction in cell viability by CCK-8 assay; format: toxicity, cell-based
Method in brief: as §1, with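 “CCK-8 absorbance” for “Read-out”, “read at 450 nm, and” for “CellTiter-Glo luminescence, with”, “viability was” for “viability”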

Procathepsin L [5] = target: T1, Procathepsin L (Homo sapiens, UniProt P07711); experiment: Inhibition of human cathepsin L
Target sequence in this assay (P07711 whole entry): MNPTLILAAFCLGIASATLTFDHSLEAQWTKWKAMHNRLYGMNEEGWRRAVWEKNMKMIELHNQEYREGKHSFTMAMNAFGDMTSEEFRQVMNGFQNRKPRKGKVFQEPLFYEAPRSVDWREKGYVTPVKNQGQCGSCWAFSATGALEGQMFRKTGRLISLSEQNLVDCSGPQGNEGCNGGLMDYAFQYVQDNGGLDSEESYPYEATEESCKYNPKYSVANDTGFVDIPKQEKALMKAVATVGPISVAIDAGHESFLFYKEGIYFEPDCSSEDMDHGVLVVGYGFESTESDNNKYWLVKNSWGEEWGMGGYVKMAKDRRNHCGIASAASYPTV

Cathepsin B [6] = target: T2, Cathepsin B (Homo sapiens, UniProt P07858); experiment: Inhibition of human cathepsin B
Cathepsin S [7] = target: T3, Cathepsin S (Homo sapiens, UniProt P25774); experiment: Inhibition of human cathepsin S
Method in brief: (§2)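 Human cathepsin S fluorometric kit assay, with compound incubated 30 min at room temperature at final 1% DMSO. […] Enzyme-control and test slopes were obtained by linear regression, and % relative inhibition was calculated per kit.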
Target sequence in this assay (P25774 whole entry): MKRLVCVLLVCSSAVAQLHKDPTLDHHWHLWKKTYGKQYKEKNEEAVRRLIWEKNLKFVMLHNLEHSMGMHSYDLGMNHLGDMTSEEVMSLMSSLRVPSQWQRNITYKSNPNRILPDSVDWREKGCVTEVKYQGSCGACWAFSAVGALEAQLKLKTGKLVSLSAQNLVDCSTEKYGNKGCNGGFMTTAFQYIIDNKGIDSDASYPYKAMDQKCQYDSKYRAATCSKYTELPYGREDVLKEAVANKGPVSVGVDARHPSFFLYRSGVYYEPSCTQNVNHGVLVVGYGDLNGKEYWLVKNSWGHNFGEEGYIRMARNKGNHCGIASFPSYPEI

Procathepsin L [8] = target: T1, Procathepsin L; experiment: Inhibition of human cathepsin L at 1 uM relative to control
Target sequence in this assay (P07711 114-333 limits assumed): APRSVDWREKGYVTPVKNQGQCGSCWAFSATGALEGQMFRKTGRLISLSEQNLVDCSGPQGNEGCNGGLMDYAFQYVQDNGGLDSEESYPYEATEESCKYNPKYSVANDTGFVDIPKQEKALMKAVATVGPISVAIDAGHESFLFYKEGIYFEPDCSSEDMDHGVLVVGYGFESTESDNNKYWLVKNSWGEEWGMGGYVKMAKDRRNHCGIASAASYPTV

SARS-CoV-2 [9] = experiment: Antiviral activity against SARS-CoV-2 infected in African Green monkey Vero E6 cells assessed as reduction in viral plaques by plaque reduction assay; format: functional, organism-based; conditions: Severe acute respiratory syndrome coronavirus 2, Vero C1008
SARS-CoV-2 [10] = experiment: Antiviral activity against SARS-CoV-2 infected in African Green monkey Vero E6 cells assessed as reduction in viral plaques in presence of efflux inhibitor CP-100356 by plaque reduction assay; format: functional, organism-based; conditions: Severe acute respiratory syndrome coronavirus 2, Vero C1008
Cathepsin B [11] = target: T2, Cathepsin B; experiment: Inhibition of human cathepsin B at 1 uM relative to control
Cathepsin S [12] = target: T3, Cathepsin S; experiment: Inhibition of human cathepsin S at 1 uM relative to control; method in brief: as §2
Target sequence in this assay (P25774 115-331 limits assumed): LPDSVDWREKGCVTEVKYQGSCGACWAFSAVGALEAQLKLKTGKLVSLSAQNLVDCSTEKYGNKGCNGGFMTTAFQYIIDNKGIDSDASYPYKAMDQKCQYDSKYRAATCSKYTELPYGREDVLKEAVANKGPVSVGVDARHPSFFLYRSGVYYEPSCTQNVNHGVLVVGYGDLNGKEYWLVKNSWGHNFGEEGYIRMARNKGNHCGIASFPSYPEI

[13] = target: Replicase polyprotein 1ab (Severe acute respiratory syndrome coronavirus 2, UniProt P0DTD1); experiment: Inhibition of SARS-CoV-2 3CL protease by FRET assay
[14] = Inhibition of Enterovirus 71 3Cpro
[15] = Selectivity ratio, ratio of IC50 for inhibition of human cathepsin B to IC50 for inhibition of SARS-CoV-2 3CL protease
[16] = Glutathione reactivity at pH 7.4 assessed as compound recovery measured after 24 hrs by LC-MS/MS method; format: physicochemical; conditions: glutathione solution, read-out: Activity
[17] = Stability of the compound in presence of glutathione by LC-MS/MS method; format: physicochemical
[18] = Selectivity ratio, ratio of IC50 for inhibition of human cathepsin S to IC50 for inhibition of SARS-CoV-2 3CL protease
[19] = Selectivity ratio, ratio of IC50 for inhibition of human cathepsin L to IC50 for inhibition of SARS-CoV-2 3CL protease
[20] = target: Replicase polyprotein 1ab (Severe acute respiratory syndrome coronavirus 2) (UniProt P0DTD1); experiment: Reversible inhibition of SARS-CoV-2 3CL protease assessed as enzyme recovery measured after 4 hrs by dialysis method relative to control; set-up: scale not given: the % may be the effect or the level left
Method in brief: (§3)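 SARS-CoV-2 3CLpro (final 2 μM) was preincubated with 20 μM inhibitor for 30 min at room temperature. Activity was compared with apo-enzyme dialysed under identical conditions.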

[21] = target: Replicase polyprotein 1ab (Severe acute respiratory syndrome coronavirus 2) (UniProt P0DTD1); experiment: Reversible inhibition of SARS-CoV-2 3CL protease assessed as enzyme recovery measured after 3 days by dialysis method relative to control; set-up: scale not given: the % may be the effect or the level left; conditions: time 3.0 day; method in brief: as §3

`COc1cccc2[nH]c(C(=O)N[C@@H](CC(C)C)C(=O)N[C@H](C=O)C[C@@H]3CCNC3=O)cc12` showed a CC50 [1] greater than 200 µM, a CC50 [2] greater than 200 µM and a CC50 [3] greater than 200 µM. It also gave a CC50 [4] greater than 200 µM, an IC50 (Procathepsin L [5]) of 0.28 µM and an IC50 (Cathepsin B [6]) of 2 µM. The IC50 (Cathepsin S [7]) was 0.04 µM and the inhibition (Procathepsin L [8]) was 53%.
Molecule `COc1cc(Cl)cc2[nH]c(C(=O)N[C@@H](CC(C)(C)C)C(=O)N[C@H](C#N)C[C@@H]3CCCNC3=O)cc12` has an EC50 (SARS-CoV-2 [9]) of 1.5 µM, an EC50 (SARS-CoV-2 [10]) of 0.21 µM and a CC50 [1] greater than 200 µM. It also gave a CC50 [2] greater than 200 µM, a CC50 [3] greater than 200 µM and a CC50 [4] greater than 200 µM. It also gave an inhibition (Cathepsin B [11]) of less than 1%, an inhibition (Cathepsin S [12]) of 64% and an inhibition (Procathepsin L [8]) of 18%.
`CC(C)C[C@H](NC(=O)c1cc2c(OC(F)(F)F)cccc2[nH]1)C(=O)N[C@H](C#N)C[C@@H]1CCCNC1=O` gave an IC50 [13] of 0.0137 µM, an EC50 (SARS-CoV-2 [9]) of 2.6 µM and an EC50 (SARS-CoV-2 [10]) of 0.35 µM. For the same molecule, the CC50 [1] was greater than 100 µM, the CC50 [2] was 90 µM and the CC50 [3] was greater than 100 µM. The CC50 [4] was 90 µM, the inhibition (Cathepsin B [11]) was less than 1% and the inhibition (Cathepsin S [12]) was 67%. For the same molecule, the inhibition (Procathepsin L [8]) was 8%.
With `CC(C)C[C@H](NC(=O)c1cc2c3c(ccc2[nH]1)CCO3)C(=O)N[C@H](C#N)C[C@@H]1CCCNC1=O` the EC50 (SARS-CoV-2 [9]) was greater than 10 µM, the CC50 [1] was greater than 200 µM and the CC50 [2] was greater than 200 µM. It also gave a CC50 [3] greater than 200 µM, a CC50 [4] greater than 200 µM and an inhibition (Cathepsin B [11]) of less than 1%. For the same molecule, the inhibition (Cathepsin S [12]) was 67% and the inhibition (Procathepsin L [8]) was 10%.
Work on `CCOc1cccc2[nH]c(C(=O)N[C@@H](CC(C)C)C(=O)N[C@H](C#N)C[C@@H]3CCCNC3=O)cc12` yielded an EC50 (SARS-CoV-2 [9]) of 4.8 µM, an EC50 (SARS-CoV-2 [10]) of 0.12 µM and a CC50 [1] greater than 200 µM. For the same molecule, the CC50 [2] was greater than 200 µM, the CC50 [3] was greater than 200 µM and the CC50 [4] was greater than 200 µM. The inhibition (Cathepsin B [11]) was less than 1%, the inhibition (Cathepsin S [12]) was 74% and the inhibition (Procathepsin L [8]) was less than 1%.
Work on `CC(C)C[C@H](NC(=O)[C@@H](NC(=O)[C@H](C)NC(=O)OCc1ccccc1)C(C)C)C(=O)N[C@H](C#N)CCC(N)=O` yielded an IC50 [13] of 4.6 µM.
`Cc1cc(C(=O)N[C@@H](Cc2ccc(F)cc2)C(=O)N[C@H](C#N)C[C@@H]2CCCNC2=O)no1` gave an IC50 [14] of 14.7 µM.
`COc1cccc2[nH]c(C(=O)N[C@@H](CC(C)C)C(=O)N[C@H](C#N)C[C@@H]3CCNC3=O)cc12` gave an EC50 (SARS-CoV-2 [9]) greater than 5 µM, a CC50 [1] greater than 200 µM and a CC50 [2] greater than 200 µM. For the same molecule, the CC50 [3] was greater than 200 µM, the CC50 [4] was greater than 200 µM and the IC50 (Procathepsin L [5]) was 1.45 µM. The inhibition (Cathepsin B [11]) was less than 1%, the IC50 (Cathepsin B [6]) was 28 µM and the inhibition (Cathepsin S [12]) was 78%. For the same molecule, the IC50 (Cathepsin S [7]) was 0.7 µM and the inhibition (Procathepsin L [8]) was 15%.
With `COc1cc(Cl)cc2[nH]c(C(=O)N[C@@H](CC(C)C)C(=O)N[C@H](C#N)C[C@@H]3CCCNC3=O)cc12` the EC50 (SARS-CoV-2 [9]) was 2.2 µM, the EC50 (SARS-CoV-2 [10]) was 0.233 µM and the CC50 [1] was greater than 200 µM. It also gave a CC50 [2] greater than 200 µM, a CC50 [3] greater than 200 µM and a CC50 [4] greater than 200 µM. For the same molecule, the IC50 (Procathepsin L [5]) was 0.47 µM, the inhibition (Cathepsin B [11]) was less than 1% and the IC50 (Cathepsin B [6]) was 18 µM. For the same molecule, the inhibition (Cathepsin S [12]) was 72%, the IC50 (Cathepsin S [7]) was 0.4 µM and the inhibition (Procathepsin L [8]) was 37%.
In the case of `COc1cccc2[nH]c(C(=O)N[C@@H](CC(C)C)C(=O)N[C@@H](C[C@@H]3CCCNC3=O)C(=O)CO)cc12`, the CC50 [1] is reported as greater than 200 µM, the CC50 [2] is reported as greater than 200 µM and the CC50 [3] is reported as greater than 200 µM. The CC50 [4] was greater than 200 µM.
Work on `COc1cccc2[nH]c(C(=O)N[C@@H](CC(C)C)C(=O)N[C@H](C#N)C[C@@H]3CCCNC3=O)cc12` yielded a Ratio IC50 [15] of 2420, an EC50 (SARS-CoV-2 [9]) of 2.7 µM and an EC50 (SARS-CoV-2 [10]) of 0.23 µM. The CC50 [1] was greater than 200 µM, the CC50 [2] was greater than 200 µM and the CC50 [3] was greater than 200 µM. It also gave a CC50 [4] greater than 200 µM, an IC50 (Procathepsin L [5]) of 0.64 µM and an inhibition (Cathepsin B [11]) of less than 1%. It also gave an IC50 (Cathepsin B [6]) of 32 µM, an inhibition (Cathepsin S [12]) of 73% and an IC50 (Cathepsin S [7]) of 2.5 µM. For the same molecule, the inhibition (Procathepsin L [8]) was 22%, the remaining at 24 h [16] was no less than 90% and the Stability [17] was “Stable”. The Ratio IC50 [18] was 189, the Ratio IC50 [19] was 48 and the Activity [20] was 10%. The Activity [21] was 45%.
For `CC(C)C[C@H](NC(=O)OCc1ccccc1)C(=O)N[C@@H](C[C@@H]1CCNC1=O)C(O)S(=O)(=O)O` (some centres not stated), the CC50 [1] was greater than 200 µM, the CC50 [2] was greater than 200 µM and the CC50 [3] was greater than 200 µM. For the same molecule, the CC50 [4] was greater than 200 µM, the IC50 (Procathepsin L [5]) was 0.00025 µM and the inhibition (Cathepsin B [11]) was 53%. For the same molecule, the IC50 (Cathepsin B [6]) was 1.4 µM, the inhibition (Cathepsin S [12]) was 99% and the IC50 (Cathepsin S [7]) was 0.023 µM. It also gave an inhibition (Procathepsin L [8]) of 100%.

From ChEMBL document CHEMBL5126498, “Peptidomimetic nitrile warheads as SARS-CoV-2 3CL protease inhibitors” (RSC Med Chem, 2021)
